Calls of active or inactive are those of the source. No cut-off for these calls is given here.
How the values were obtained:
SF-539 = assay: Cytotoxicity against human SF539 cells assessed as growth inhibition at 10 uM after 48 hrs by SRB assay; assay type: functional, cell-based
Outline: (§1)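 Single-dose screen run by the NCI Developmental Therapeutics Program (NCI-60). Cells were grown in RPMI 1640 with 5% fetal bovine serum and 2 mM L-glutamine. They were plated at 5000–40 000 cells/well, depending on doubling time. Each line was run in two plates and exposed to 10 μM drug for 48 h at 37 °C, 5% CO2, 100% humidity. Read-out was growth percent.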

SNB-75 = assay: Cytotoxicity against human SNB75 cells assessed as growth inhibition at 10 uM after 48 hrs by SRB assay; assay type: functional, cell-based
Outline: (§2)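 NCI-60 DTP human tumour line screen. Cells grown in RPMI 1640 with 5% fetal bovine serum and 2 mM L-glutamine, plated at 5000–40 000 cells/well according to doubling time. Single dose of 10 μM for 48 h at 37 °C, 5% CO2, 95% air, 100% humidity, two plates per line. Read-out is growth percent.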

U-251 = assay: Cytotoxicity against human U251 cells assessed as growth inhibition at 10 uM after 48 hrs by SRB assay; assay type: functional, cell-based; outline: as §2
M14 = assay: Cytotoxicity against human M14 cells assessed as growth inhibition at 10 uM after 48 hrs by SRB assay; assay type: functional, cell-based
Outline: (§3)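 NCI DTP 60-cell-line screen run at the NCI. Cells were grown in RPMI 1640 with 5% FBS and 2 mM L-glutamine. They were seeded at 5000–40 000 cells/well depending on doubling time and grown in two plates per line. Each was exposed to a single 10 μM dose for 48 h at 37 °C, 5% CO2, 95% air, 100% humidity. Read-out was percent growth.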

SK-MEL-2 = assay: Cytotoxicity against human SK-MEL-2 cells assessed as growth inhibition at 10 uM after 48 hrs by SRB assay; assay type: functional, cell-based; outline: as §1
SK-MEL-28 = assay: Cytotoxicity against human SK-MEL-28 cells assessed as growth inhibition at 10 uM after 48 hrs by SRB assay; assay type: functional, cell-based; outline: as §1
SK-MEL-5 = assay: Cytotoxicity against human SK-MEL-5 cells assessed as growth inhibition at 10 uM after 48 hrs by SRB assay; assay type: functional, cell-based; outline: as §1
IGROV-1 = assay: Cytotoxicity against human IGROV1 cells assessed as growth inhibition at 10 uM after 48 hrs by SRB assay; assay type: functional, cell-based; outline: as §3
OVCAR-3 = assay: Cytotoxicity against human OVCAR3 cells assessed as growth inhibition at 10 uM after 48 hrs by SRB assay; assay type: functional, cell-based; outline: as §1
OVCAR-4 = assay: Cytotoxicity against human OVCAR4 cells assessed as growth inhibition at 10 uM after 48 hrs by SRB assay; assay type: functional, cell-based; outline: as §1
OVCAR-8 = assay: Cytotoxicity against human OVCAR8 cells assessed as growth inhibition at 10 uM after 48 hrs by SRB assay; assay type: functional, cell-based; outline: as §1
ACHN = assay: Cytotoxicity against human ACHN cells assessed as growth inhibition at 10 uM after 48 hrs by SRB assay; assay type: functional, cell-based; outline: as §3
CAKI-1 = assay: Cytotoxicity against human Caki1 cells assessed as growth inhibition at 10 uM after 48 hrs by SRB assay; assay type: functional, cell-based; outline: as §3
RXF 393 = assay: Cytotoxicity against human RXF393 cells assessed as growth inhibition at 10 uM after 48 hrs by SRB assay; assay type: functional, cell-based; outline: as §1
PC-3 = assay: Cytotoxicity against human PC3 cells assessed as growth inhibition at 10 uM after 48 hrs by SRB assay; assay type: functional, cell-based; outline: as §1
MCF7 = assay: Cytotoxicity against human MCF7 cells assessed as growth inhibition at 10 uM after 48 hrs by SRB assay; assay type: functional, cell-based; outline: as §1
MDA-MB-231 = assay: Cytotoxicity against human MDA-MB-231 cells assessed as growth inhibition at 10 uM after 48 hrs by SRB assay; assay type: functional, cell-based; outline: as §1
T47D = assay: Cytotoxicity against human T47D cells assessed as growth inhibition at 10 uM after 48 hrs by SRB assay; assay type: functional, cell-based; outline: as §2
HOP-62 = assay: Cytotoxicity against human HOP62 cells assessed as growth inhibition at 10 uM after 48 hrs by SRB assay; assay type: functional, cell-based; outline: as §3
HOP-92 = assay: Cytotoxicity against human HOP92 cells assessed as growth inhibition at 10 uM after 48 hrs by SRB assay; assay type: functional, cell-based; outline: as §3
NCI-H23 = assay: Cytotoxicity against human NCI-H23 cells assessed as growth inhibition at 10 uM after 48 hrs by SRB assay; assay type: functional, cell-based; outline: as §1
NCI-H322M = assay: Cytotoxicity against human NCI-H322M cells assessed as growth inhibition at 10 uM after 48 hrs by SRB assay; assay type: functional, cell-based; outline: as §1
NCI-H460 = assay: Cytotoxicity against human NCI-H460 cells assessed as growth inhibition at 10 uM after 48 hrs by SRB assay; assay type: functional, cell-based; outline: as §1
COLO 205 = assay: Cytotoxicity against human COLO205 cells assessed as growth inhibition at 10 uM after 48 hrs by SRB assay; assay type: functional, cell-based; outline: as §3
HCC 2998 = assay: Cytotoxicity against human HCC2998 cells assessed as growth inhibition at 10 uM after 48 hrs by SRB assay; assay type: functional, cell-based; outline: as §3
HCT-116 = assay: Cytotoxicity against human HCT116 cells assessed as growth inhibition at 10 uM after 48 hrs by SRB assay; assay type: functional, cell-based; outline: as §3
HCT-15 = assay: Cytotoxicity against human HCT15 cells assessed as growth inhibition at 10 uM after 48 hrs by SRB assay; assay type: functional, cell-based; outline: as §3
HT-29 = assay: Cytotoxicity against human HT-29 cells assessed as growth inhibition at 10 uM after 48 hrs by SRB assay; assay type: functional, cell-based; outline: as §3
SF-268 = assay: Cytotoxicity against human SF268 cells assessed as growth inhibition at 10 uM after 48 hrs by SRB assay; assay type: functional, cell-based; outline: as §1
SF-295 = assay: Cytotoxicity against human SF295 cells assessed as growth inhibition at 10 uM after 48 hrs by SRB assay; assay type: functional, cell-based; outline: as §1
[1] = Induction of [32P]-labeled 49-mer oligonucleotide duplex DNA 12 with GNC sequence at terminus (unknown origin) interstrand cross-linking at 1 mM after 16 hrs by PAGE
Outline: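 32P-labelled 12a (1.0 μM) annealed with 1.5 equiv of 12b in 10 mM potassium phosphate pH 7 / 100 mM NaCl (65 °C for 3 min, then slow cooling). Duplex incubated with compound (final 1 μM–5 mM), with or without H2O2, in NaCl and potassium phosphate pH 8 at room temperature for 16 h. Quenched in formamide; 20% denaturing PAGE.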

EKVX = assay: Cytotoxicity against human EKVX cells assessed as growth inhibition at 10 uM after 48 hrs by SRB assay; assay type: functional, cell-based; outline: as §3
A549 = assay: Cytotoxicity against human A549 cells assessed as growth inhibition at 10 uM after 48 hrs by SRB assay; assay type: functional, cell-based; outline: as §3
RPMI-8226 = assay: Cytotoxicity against human RPMI8226 cells assessed as growth inhibition at 10 uM after 48 hrs by SRB assay; assay type: functional, cell-based; outline: as §1
K562 = assay: Cytotoxicity against human K562 cells assessed as growth inhibition at 10 uM after 48 hrs by SRB assay; assay type: functional, cell-based; outline: as §3
HL-60(TB) = assay: Cytotoxicity against human HL-60(TB) cells assessed as growth inhibition at 10 uM after 48 hrs by SRB assay; assay type: functional, cell-based; outline: as §3
CCRF-CEM = assay: Cytotoxicity against human CCRF-CEM cells assessed as growth inhibition at 10 uM after 48 hrs by SRB assay; assay type: functional, cell-based; outline: as §3

| SMILES | growth inhibition (GI) (SF-539) | growth inhibition (GI) (SNB-75) | growth inhibition (GI) (U-251) | growth inhibition (GI) (M14) | growth inhibition (GI) (SK-MEL-2) | growth inhibition (GI) (SK-MEL-28) | growth inhibition (GI) (SK-MEL-5) | growth inhibition (GI) (IGROV-1) | growth inhibition (GI) (OVCAR-3) | growth inhibition (GI) (OVCAR-4) | growth inhibition (GI) (OVCAR-8) | growth inhibition (GI) (ACHN) | growth inhibition (GI) (CAKI-1) | growth inhibition (GI) (RXF 393) | growth inhibition (GI) (PC-3) | growth inhibition (GI) (MCF7) | growth inhibition (GI) (MDA-MB-231) | growth inhibition (GI) (T47D) | growth inhibition (GI) (HOP-62) | growth inhibition (GI) (HOP-92) | further results |
| --- | --- | --- | --- | --- | --- | --- | --- | --- | --- | --- | --- | --- | --- | --- | --- | --- | --- | --- | --- | --- | --- |
| CC1(C)OB(c2ccc(N(CCCl)CCBr)cc2)OC1(C)C | Active | Active | Active | Active | Active | Active | Active | Active | Active | Active | Active | Active | Active | Active | Active | Active | Active | Active | Active | Active | growth inhibition (GI) (NCI-H23): Active; growth inhibition (GI) (NCI-H322M): Active; growth inhibition (GI) (NCI-H460): Active; growth inhibition (GI) (COLO 205): Active; growth inhibition (GI) (HCC 2998): Active; growth inhibition (GI) (HCT-116): Active; growth inhibition (GI) (HCT-15): Active; growth inhibition (GI) (HT-29): Active; growth inhibition (GI) (SF-268): Active; growth inhibition (GI) (SF-295): Active; Activity [1]: inactive; growth inhibition (GI) (EKVX): Active; growth inhibition (GI) (A549): Active; growth inhibition (GI) (RPMI-8226): Active; growth inhibition (GI) (K562): Active; growth inhibition (GI) (HL-60(TB)): Active; growth inhibition (GI) (CCRF-CEM): Active |
| CC1(C)OB(c2ccc(N(CCCl)CCCl)cc2)OC1(C)C | Active | Active | Active | Active | Active | Active | Active | Active | Active | Active | Active | Active | Active | Active | Active | Active | Active | Active | Active | Active | growth inhibition (GI) (NCI-H23): Active; growth inhibition (GI) (NCI-H322M): Active; growth inhibition (GI) (NCI-H460): Active; growth inhibition (GI) (COLO 205): Active; growth inhibition (GI) (HCC 2998): Active; growth inhibition (GI) (HCT-116): Active; growth inhibition (GI) (HCT-15): Active; growth inhibition (GI) (HT-29): Active; growth inhibition (GI) (SF-268): Active; growth inhibition (GI) (SF-295): Active; Activity [1]: inactive; growth inhibition (GI) (EKVX): Active; growth inhibition (GI) (A549): Active; growth inhibition (GI) (RPMI-8226): Active; growth inhibition (GI) (K562): Active; growth inhibition (GI) (HL-60(TB)): Active; growth inhibition (GI) (CCRF-CEM): Active |
| CC1(C)OB(c2ccc(N(CCBr)CCOS(C)(=O)=O)cc2)OC1(C)C | Active | Active | Active | Active | Active | Active | Active | Active | Active | Active | Active | Active | Active | Active | Active | Active | Active | Active | Active | Active | growth inhibition (GI) (NCI-H23): Active; growth inhibition (GI) (NCI-H322M): Active; growth inhibition (GI) (NCI-H460): Active; growth inhibition (GI) (COLO 205): Active; growth inhibition (GI) (HCC 2998): Active; growth inhibition (GI) (HCT-116): Active; growth inhibition (GI) (HCT-15): Active; growth inhibition (GI) (HT-29): Active; growth inhibition (GI) (SF-268): Active; growth inhibition (GI) (SF-295): Active; Activity [1]: inactive; growth inhibition (GI) (EKVX): Active; growth inhibition (GI) (A549): Active; growth inhibition (GI) (RPMI-8226): Active; growth inhibition (GI) (K562): Active; growth inhibition (GI) (HL-60(TB)): Active; growth inhibition (GI) (CCRF-CEM): Active |
| CC1(C)OB(c2ccc(COC(=O)N(CCCl)CCCl)cc2)OC1(C)C | inactive | inactive | inactive | inactive | inactive | inactive | inactive | inactive | inactive | inactive | inactive | inactive | inactive | inactive | inactive | inactive | inactive | inactive | inactive | inactive | growth inhibition (GI) (NCI-H23): inactive; growth inhibition (GI) (NCI-H322M): inactive; growth inhibition (GI) (NCI-H460): inactive; growth inhibition (GI) (COLO 205): inactive; growth inhibition (GI) (HCC 2998): inactive; growth inhibition (GI) (HCT-116): inactive; growth inhibition (GI) (HCT-15): inactive; growth inhibition (GI) (HT-29): inactive; growth inhibition (GI) (SF-268): inactive; growth inhibition (GI) (SF-295): inactive; Activity [1]: inactive; growth inhibition (GI) (EKVX): inactive; growth inhibition (GI) (A549): inactive; growth inhibition (GI) (RPMI-8226): inactive; growth inhibition (GI) (K562): inactive; growth inhibition (GI) (HL-60(TB)): inactive; growth inhibition (GI) (CCRF-CEM): inactive |

Source: ChEMBL document CHEMBL3286203, “Reactive oxygen species (ROS) inducible DNA cross-linking agents and their effect on cancer cells and normal lymphocytes” (J Med Chem, 2014)
